# Results published in ChEMBL document CHEMBL1126069, “Synthesis of high affinity fluorine-substituted ligands for the androgen receptor. Potential agents for imaging prostatic cancer by positron emission tomography” (J Med Chem, 1992).
# How the values were obtained:
# [1] = Relative affinity for rat androgen receptor(AR) and human Sex steroid binding protein (SBP)
# Outline: (§1)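 Each ratio is AR relative binding affinity divided by the RBA for PgR, MR or SBP. The AR source was ventral prostate cytosol from mature male Holtzman rats orchidectomized 24 h before. Cytosol was preincubated with triamcinolone acetonide to block PgR and corticosteroid receptors. [3H]R1881 served as tracer, incubated 18 h at 0 °C. Free ligand was removed with dextran-coated charcoal, 15 min at 0 °C. AR RBA is on a percent scale versus R1881.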
# Rattus norvegicus [2] = species: Rattus norvegicus; experiment: Relative affinity for rat androgen receptor(AR) and mineralocorticoid receptor(MR); outline: as §1
# Rattus norvegicus [3] = species: Rattus norvegicus; experiment: Relative affinity for rat androgen receptor(AR) and progesterone receptor(PgR); outline: as §1
# [4] = biological target: T1, Mineralocorticoid receptor (Rattus norvegicus) (UniProt P22199); experiment: Displacement of [3H]aldosterone from rat Mineralocorticoid receptor
# T1 sequence (whole entry): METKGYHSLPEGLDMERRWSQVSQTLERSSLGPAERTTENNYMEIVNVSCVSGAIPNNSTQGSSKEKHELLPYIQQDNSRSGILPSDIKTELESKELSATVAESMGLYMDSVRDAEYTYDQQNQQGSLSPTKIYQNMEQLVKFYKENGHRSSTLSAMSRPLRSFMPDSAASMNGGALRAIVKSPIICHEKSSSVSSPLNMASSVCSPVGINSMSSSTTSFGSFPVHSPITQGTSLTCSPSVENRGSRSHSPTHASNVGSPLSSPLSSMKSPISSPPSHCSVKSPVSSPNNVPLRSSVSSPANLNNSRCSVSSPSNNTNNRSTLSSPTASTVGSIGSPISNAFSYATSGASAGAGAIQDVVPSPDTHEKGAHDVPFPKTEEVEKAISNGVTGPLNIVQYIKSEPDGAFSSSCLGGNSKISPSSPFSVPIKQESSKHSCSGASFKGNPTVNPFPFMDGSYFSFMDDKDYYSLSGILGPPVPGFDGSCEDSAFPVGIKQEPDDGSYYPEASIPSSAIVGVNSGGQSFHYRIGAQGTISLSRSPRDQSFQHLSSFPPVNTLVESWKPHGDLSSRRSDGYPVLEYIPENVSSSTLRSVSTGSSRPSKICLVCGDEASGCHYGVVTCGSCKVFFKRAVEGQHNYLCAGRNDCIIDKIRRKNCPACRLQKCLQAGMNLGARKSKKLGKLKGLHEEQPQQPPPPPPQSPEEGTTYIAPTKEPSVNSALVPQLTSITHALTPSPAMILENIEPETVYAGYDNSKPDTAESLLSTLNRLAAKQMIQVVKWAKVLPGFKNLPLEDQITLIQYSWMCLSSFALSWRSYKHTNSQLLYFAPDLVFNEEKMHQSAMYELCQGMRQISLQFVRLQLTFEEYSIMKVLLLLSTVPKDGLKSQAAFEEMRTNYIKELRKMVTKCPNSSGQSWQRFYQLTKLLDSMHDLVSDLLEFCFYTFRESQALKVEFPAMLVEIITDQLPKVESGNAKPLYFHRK
# Outline: (§2)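 Competitive radiometric binding assay giving relative binding affinities. The reference standards were R5020 for rat PgR, aldosterone for rat MR and estradiol for human SBP.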
# [5] = biological target: T2, Progesterone receptor (Rattus norvegicus) (UniProt Q63449); experiment: Displacement of [3H]R5020 from rat progesterone receptor(PgR); outline: as §2
# T2 sequence (whole entry): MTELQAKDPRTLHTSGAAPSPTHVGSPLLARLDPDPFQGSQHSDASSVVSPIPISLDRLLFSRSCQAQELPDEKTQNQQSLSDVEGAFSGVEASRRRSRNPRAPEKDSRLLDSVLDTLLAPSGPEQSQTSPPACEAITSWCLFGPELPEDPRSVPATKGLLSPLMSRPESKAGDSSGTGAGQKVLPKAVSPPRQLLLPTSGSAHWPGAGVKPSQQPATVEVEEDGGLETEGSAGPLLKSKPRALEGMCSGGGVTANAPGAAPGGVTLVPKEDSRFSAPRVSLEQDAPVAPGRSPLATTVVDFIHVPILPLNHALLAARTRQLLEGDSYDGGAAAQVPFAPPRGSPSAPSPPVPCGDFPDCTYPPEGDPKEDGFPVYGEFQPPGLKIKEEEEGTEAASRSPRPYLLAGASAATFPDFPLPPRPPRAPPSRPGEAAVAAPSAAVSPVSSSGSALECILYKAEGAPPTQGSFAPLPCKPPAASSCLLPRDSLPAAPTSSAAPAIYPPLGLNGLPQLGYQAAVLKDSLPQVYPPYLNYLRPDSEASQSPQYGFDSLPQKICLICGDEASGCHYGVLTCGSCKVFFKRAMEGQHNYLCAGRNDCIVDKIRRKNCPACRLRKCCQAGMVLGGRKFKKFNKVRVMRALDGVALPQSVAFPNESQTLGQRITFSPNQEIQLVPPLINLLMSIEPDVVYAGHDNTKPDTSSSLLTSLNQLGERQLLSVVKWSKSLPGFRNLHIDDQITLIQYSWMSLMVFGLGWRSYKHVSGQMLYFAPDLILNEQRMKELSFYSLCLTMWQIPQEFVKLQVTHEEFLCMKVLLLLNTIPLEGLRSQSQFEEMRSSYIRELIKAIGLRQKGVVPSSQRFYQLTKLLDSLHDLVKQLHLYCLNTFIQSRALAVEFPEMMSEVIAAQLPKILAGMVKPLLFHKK
# [6] = biological target: T3, Sex hormone-binding globulin (Homo sapiens) (UniProt P04278); experiment: Displacement of [3H]estradiol from human Sex steroid binding protein (SBP); outline: as §2
# T3 sequence (whole entry): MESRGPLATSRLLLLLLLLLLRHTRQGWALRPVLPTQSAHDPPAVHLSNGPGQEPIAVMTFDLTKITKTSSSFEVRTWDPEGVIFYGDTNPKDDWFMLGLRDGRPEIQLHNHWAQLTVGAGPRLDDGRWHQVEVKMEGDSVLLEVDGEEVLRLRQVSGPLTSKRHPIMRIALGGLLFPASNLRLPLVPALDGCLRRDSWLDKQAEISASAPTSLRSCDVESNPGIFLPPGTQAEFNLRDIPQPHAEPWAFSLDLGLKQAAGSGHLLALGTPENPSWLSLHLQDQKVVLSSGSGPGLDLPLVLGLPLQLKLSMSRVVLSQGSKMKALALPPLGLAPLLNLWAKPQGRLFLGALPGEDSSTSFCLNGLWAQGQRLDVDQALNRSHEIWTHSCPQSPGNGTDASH
Structure (SMILES),RBA ratio [1],RBA ratio (Rattus norvegicus [2]),RBA ratio (Rattus norvegicus [3]),relative binding affinity (RBA) [4],relative binding affinity (RBA) [5],relative binding affinity (RBA) [6]
C[C@]12CC[C@H]3[C@@H](CCC4CC(=O)CC[C@@]43C)[C@@H]1C[C@@H](F)[C@@H]2O (some centres not stated),0.02,75.5,56.1,0.05,0.07,228
C[C@@H]1CC2=CC(=O)CC[C@@H]2C2CC[C@@]3(C)C(CC[C@]3(C)O)C21 (some centres not stated),6.2,20.7,5.8,5.7,20.4,19
C[C@@H]1CC2=CC(=O)CC[C@@H]2C2CC[C@@]3(C)C(C[C@H](F)[C@]3(C)O)C21 (some centres not stated),23.7,385,10.3,0.08,3,1.3
C[C@@H]1CC2=CC(=O)CC[C@@H]2C2CC[C@@]3(C)C(C[C@H](F)[C@@H]3O)C21 (some centres not stated),9.7,730,23.4,0.05,1.6,3.75
C[C@@H]1CC2=CC(=O)CC[C@@H]2C2CC[C@@]3(C)C(C[C@@H](F)[C@]3(C)O)C21 (some centres not stated),12,101,2.6,0.37,14.4,3.1
C[C@]12C=CC3=C4CCC(=O)C=C4CCC3C1CC[C@@]2(O)CF (some centres not stated),8.5,4.2,1.8,4.5,10.5,2.2
C[C@]1(O)CC[C@H]2[C@@H]3CCC4=CC(=O)CCC4=C3C=C[C@@]21C,25,3.9,2.3,25.4,43.7,4
C[C@@H]1CC2=CC(=O)CC[C@@H]2C2CC[C@@]3(C)C(CC[C@@H]3O)C21 (some centres not stated),5.4,210,42.1,0.74,3.7,28.7
C[C@]12CC[C@H]3[C@@H](CCC4=CC(=O)CC[C@@H]43)[C@@H]1CC[C@@H]2O,,,,2,3.1,29.9
C[C@@H]1CC2=CC(=O)CC[C@@H]2C2CC[C@@]3(C)C(CC[C@@]3(O)CF)C21 (some centres not stated),17.7,61.9,5.2,0.86,10.3,3
C[C@]12CC[C@H]3[C@@H](CCC4CC(=O)CC[C@@]43C)[C@@H]1C[C@H](F)[C@@H]2O (some centres not stated),0.16,689,356,0.06,0.12,385
C[C@@H]1CC2=CC(=O)CC[C@@H]2C2CC[C@@]3(C)C(C[C@@H](F)[C@@H]3O)C21 (some centres not stated),5.5,104,3.8,0.21,5.7,4.01
C[C@]12CC[C@H]3[C@@H](CCC4=CC(=O)CC[C@@]43C)[C@@H]1CC[C@@H]2O,,,,4.19,0.09,417
